# An excerpt weighted towards active compounds, which were near 2.9% of everything screened.
# Wee1 degr inh: Wee1 degradation inhibitors, primary screen, cell-based, HeLa, Wee1K328M-luciferase, luminescence; actives 1.2% (n = 220,000); Wee1-like protein kinase (Homo sapiens), P30291; reporter increase, % at 5 µM; HeLa Luc-Wee1K328M stability; 100% = proteasome inhibitor MG132 effect;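 active = activation above the mean of all tested compounds plus 3 SD, set per screening run, cut at about 8.8% in these data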;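 note: cells exposed to compound for 20 h before luminescence read; 0% = DMSO alone and 100% = MG132 at 30 µM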
# Target sequence (P30291 whole entry K328M): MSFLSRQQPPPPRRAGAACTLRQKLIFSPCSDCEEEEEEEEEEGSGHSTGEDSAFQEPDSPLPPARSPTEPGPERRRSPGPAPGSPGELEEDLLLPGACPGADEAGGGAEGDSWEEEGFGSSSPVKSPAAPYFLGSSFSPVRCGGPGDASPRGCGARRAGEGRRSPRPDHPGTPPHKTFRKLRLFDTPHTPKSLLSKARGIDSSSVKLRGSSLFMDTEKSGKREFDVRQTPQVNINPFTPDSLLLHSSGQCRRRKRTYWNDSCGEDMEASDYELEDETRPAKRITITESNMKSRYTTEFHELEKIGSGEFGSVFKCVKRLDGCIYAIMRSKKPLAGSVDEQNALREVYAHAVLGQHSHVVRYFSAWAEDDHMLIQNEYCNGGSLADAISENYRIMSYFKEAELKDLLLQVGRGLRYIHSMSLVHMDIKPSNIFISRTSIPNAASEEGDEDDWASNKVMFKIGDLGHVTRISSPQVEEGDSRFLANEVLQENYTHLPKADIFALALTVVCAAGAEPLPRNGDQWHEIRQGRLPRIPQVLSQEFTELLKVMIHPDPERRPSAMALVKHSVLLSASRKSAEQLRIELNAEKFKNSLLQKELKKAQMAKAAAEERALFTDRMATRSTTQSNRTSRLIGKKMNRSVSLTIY
# b-catenin transl: modulators of beta-catenin nuclear translocation, primary screen, imaging, HeLa cells, immunofluorescence, high-content; nuclear translocation activity, % at 5 µM; actives 0.3% (n = 190,000); AID 1665, 2009;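 active = nuclear translocation activity above 50% at 5 µM, with a well cell count of 50 or more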;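 note: per-cell ratio of nuclear to cytoplasmic median beta-catenin stain intensity; plate controls were DMSO negative control for no effect and GSK-3 inhibitor IX positive control for full effect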
#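 Technique: fluorescence imaging of beta-catenin antibody stain plus DAPI / Material: human HeLa cell line / Incubation: compound treatment 24 h, 37°C, 5% CO2 / Read-out basis: % activation of per-cell nuclear versus cytoplasmic median beta-catenin signal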
# Autophagy mod: autophagy modulators in MEF cells, primary screen, imaging, high-content, MEF GFP-LC3; MEF GFP-LC3 puncta imaging; test concentration mostly 10 µM; calls only at 10 µM (by protocol); actives 0.98% (n = 190,000);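 active = percentage of spot-positive cells more than 3 SD above its plate mean, without a fluorescence outlier flag or 80% toxicity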;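 note: spot-positive cell cutoff set from DMSO-treated cells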
# MT stabilizer: microtubule stabilizers in HeLa cells, primary screen, imaging, high-content imaging; HeLa tubulin immunostaining HCS, 24 h; share of cells brighter than vehicle mean+2SD; % tubulin-high responders, % at 10 µM; actives 0.83% (n = 200,000);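 active = plate Z-score above 3 for both tubulin-high and condensed-nucleus cell shares, with cell loss under 80%, at 10 µM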;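 note: anti alpha tubulin signal scored within the nucleus-defined area of each cell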
# Insulin prom up: insulin promoter activators in MIN6 cells, imaging, high-content screening, mouse beta cells; actives 0.3% (n = 190,000); z-score at 5 µM; MIN6 insulin promoter-GFP reporter; stronger effect = higher value;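 active = z-score above 3 at 5 µM with at least 500 cells counted in the well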
# Numbers without * were called inactive; i = inactive; ? = inconclusive; / = not tested or not shown; + = active, no number.
SMILES,Wee1 degr inh,b-catenin transl,Autophagy mod,MT stabilizer,Insulin prom up
O=C(O)CCc1nnc(SCC(=O)Nc2cccc(C(F)(F)F)c2)[nH]c1=O,1,-1,i,2,-0.62
O=C(N/N=C/c1ccc2c(c1)OCO2)C1COc2ccccc2O1 (stereo not given),1,-2,i,41*,0.06
COC(=O)CCSC(=S)N1CCOCC1,-1,0,/,/,-0.17
O=C(COc1ccc([N+](=O)[O-])cc1)Nc1ccc2c(c1)OCO2,3,0,i,12*,0.02
CCN(CC)c1ccc2cc(-c3nc4ccccc4[nH]3)c(=O)oc2c1,-2,1,+,18,/
Fc1cccc(CSc2nc3ncccc3[nH]2)c1,-3,3,i,2,-0.2
CCOC(=O)C1(Cc2cccc(Cl)c2)CCCN(CCO)C1 (stereo not given),-2,1,i,2,/
Cc1ccc(S(=O)(=O)N(C)C)cc1NC(=O)CCc1ccccc1,2,-1,/,/,-0.22
Cc1ccc2cc3c(N)c(C(=O)N4CC(=O)Nc5ccccc54)sc3nc2c1,-1,/,+,17,/
C=CCNC(=O)c1c2c(nc3ccccc13)-c1ccccc1CC2,1,-2,i,2,4.5*
COCCCNC(=O)Cn1cc(C(C)=O)c2ccccc21,-2,0,i,3,0.18
Nc1c(C(=O)OCC2CCCO2)c2nc3ccccc3nc2n1C1CCCC1 (stereo not given),-1,-6,i,6,-1.1
O=C(NC(=S)Nc1cccc(Cl)c1N1CCCCC1)c1ccc2c(c1)OCCO2,0,86*,i,29*,0.32
COc1ccc(-n2nnnc2/C=C\Nc2ccccc2C(=O)c2ccccc2)cc1,0,62*,i,21*,1.3
COC(=O)c1ccccc1NC(=O)c1cccs1,-1,/,i,4,0.72
COc1ccc(CC(=O)N2CCNC2=O)cc1,29*,-4,i,5,-0.08
CCN(CC)CCN1C(=O)c2oc3ccccc3c(=O)c2C1c1ccccc1 (stereo not given),0,3,i,2,3.7*
CCN(CC)CCCNC1=C(Cl)C(=O)c2ccccc2C1=O,-1,1,i,43*,?
O=C(NC(=S)Nc1ccc(CN2CCOCC2)cc1)c1ccco1,10*,-1,/,/,0.05
CC(C)CN(/C=N/c1sc2c(c1C#N)CCCCC2)CC(C)C,4,-6,i,1,/
CCCCCCCCCCCCCCCCn1cc[n+](C)c1,-5,18,+,72*,?
Cc1ccc(NC(=O)CSc2nc(O)c(Cc3ccccc3)c(=O)n2-c2ccccc2)cc1,1,-2,i,4,0.69
C/C(=N\NC(=S)NC1CCCCC1)c1ccc(C#N)cc1,6,-1,+,4,-0.77
COc1ccc(C(=O)NCc2nnc(SC)n2Cc2ccccc2)cc1,1,-1,i,4,/
O=C(NCc1nc(-c2ccc(C(F)(F)F)cc2)no1)c1cccs1,9.6*,2,/,/,/
SMILES,Wee1 degr inh,b-catenin transl,Autophagy mod,MT stabilizer,Insulin prom up
Cc1ccc(S(=O)(=O)Nc2ccc3c4c(cccc24)CC3)c(C)c1,-1,/,i,42*,/
Cc1ccc(S(=O)(=O)c2nc(Nc3ccccc3)sc2Cl)cc1,-2,1,i,4,-0.5
CCOC(=O)CCSc1nc(C(C)(C)C)cc(C(F)(F)F)c1C#N,1,0,i,3,/
Cc1ccccc1C(=O)NC1CCN(Cc2nnnn2Cc2ccccc2)CC1,-2,1,i,2,0.59
N#Cc1ccccc1Cn1cc(/C=N/Nc2ccc([N+](=O)[O-])cn2)c2ccccc21,-3,-3,i,3,/
CC(=O)/C(=C\N(C)C)Sc1ccc(Cl)cc1,9.1*,-5,/,/,0.16
Cc1nc2ccc(NC(=O)NC(=O)c3c(Cl)cccc3Cl)cc2o1,10*,1,/,/,-0.36
CN(C)CCNC(=O)C(c1ccccc1)c1ccccc1,-2,-1,/,/,0.43

# Source: PubChem
